Data set [1] has as its target Mitogen-activated protein kinase 1 (Homo sapiens) (UniProt P28482). Description: Inhibition of MAPK2 (unknown origin) at 10 uM.
The target in data set [2] is Mitogen-activated protein kinase 11 (Homo sapiens) (UniProt Q15759). Description: Inhibition of p38MAPK beta (unknown origin) at 10 uM relative to control.
The next data set has as its system Liver. Description: Drug level in rat liver microsomes treated with CBS-3595 at 10 to 100 uM. In kind it is ADME, microsome. The method in brief: (§1)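 Test compound incubated at 10, 30 and 100 μM with liver microsomes from rat, Cynomolgus monkey or human, and metabolites monitored.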
In general terms: Microsomes from liver hold many membrane-bound enzymes, among them those of drug oxidation.

Data set [3] relates to Canis familiaris. The experiment in a line: AUC (0 to t) in Beagle dog assessed as 4-(4-(4-fluorophenyl)-1-methyl-2-(methylsulfinyl)-1H-imidazol-5-yl)pyridin-2-amine level at 40 mg/kg, po by LC-MS/MS analysis. To be noted: in vivo. In kind it is ADME, organism-based, Canis lupus familiaris. The method in brief:
(§2)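 Toxicokinetics from a maximum-tolerated-dose study in four Beagle dogs given 40 mg/kg orally. Plasma levels of both parent and its predominant metabolite were monitored.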

In data set [4] the test system is Canis familiaris. The experiment in a line: Cmax in Beagle dog assessed as 4-(4-(4-fluorophenyl)-1-methyl-2-(methylsulfinyl)-1H-imidazol-5-yl)pyridin-2-amine level at 40 mg/kg, po by LC-MS/MS analysis. In kind it is ADME, organism-based, Canis lupus familiaris. Details: dose 40 mg/kg, route oral. Particulars: in vivo. The method in brief: as §2
For data set [5], the system named is Rattus norvegicus. Description: Antiarthritic activity in Lewis rat assessed as decrease in collagen-induced arthritic score at 25 mg/kg, po bid administered for 10 days. The data set is classed as functional, organism-based. The method in brief: (§3)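 Collagen-induced arthritis in male Lewis rats (5–6 per group). Groups received vehicle, dexamethasone 1 mg/kg, test item 50 mg/kg once daily, or 25 mg/kg twice daily for 10 days. Body weight, arthritic score and paw volume were monitored, and serum COMP was measured at the end.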

Data set [6] has as its system Mus musculus. The experiment in a line: Antiarthritic activity in human TNF transgenic mouse model assessed as reduction in cartilage damage at 20 to 50 mg/kg/day, po for 10 weeks. The data set is classed as functional, organism-based. The method in brief: (§4)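 Heterozygous human TNF transgenic mice (8 per group) were dosed orally for ten weeks with 20 or 50 mg/kg/day as a methylcellulose suspension, alongside vehicle and infliximab i.p. controls. Joint swelling and grip strength were scored weekly, and hind paws were examined histologically at the end.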

Data set [7] is described as follows: Cmax in cynomolgus monkey at 20 mg/kg, po measured on day 1 and 27 post dose by LC-MS/MS analysis. The data set is classed as ADME, organism-based, Macaca fascicularis. Details: dose 20 mg/kg, route oral. Particulars: in vivo. A digest of the protocol: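 Within a 4-week oral toxicity study, Cynomolgus monkeys received 6, 12 or 20 mg/kg daily. Blood was sampled from 0.5 to 24 h post dose on days 1 and 27. Tmax, Cmax, T1/2 and AUC0–24 came from individual profiles of parent and metabolite.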

The nature of data set [8]: AUC (0 to t) in Beagle dog at 40 mg/kg, po by LC-MS/MS analysis. In kind it is ADME, organism-based, Canis lupus familiaris. To be noted: in vivo. A digest of the protocol:
as §2

Data set [9] in a line: Drug metabolism in human urine assessed as 4-(4-(4-fluorophenyl)-1-methyl-2-(methylsulfinyl)-1H-imidazol-5-yl)pyridin-2-amine formation at 10 to 50 mg, po administered as single dose after 36 hrs. The data set is classed as ADME, organism-based. To be noted: in vivo. A digest of the protocol: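 Healthy subjects, single oral dose. Urine collected at 0–6, 6–12, 12–24 and 24–36 h post dose and analysed for parent and metabolite. Excreted amount expressed relative to administered dose.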

Data set [10] can be described thus: Toxicity in Sprague-Dawley rat administered via oral gavage measured for 14 days. To be noted: in vivo.
Data set [11] has as its system Rattus norvegicus. Description: Antiarthritic activity in Lewis rat assessed as decrease in collagen-induced arthritic score at 50 mg/kg, po qd administered for 10 days. The data set is classed as functional, organism-based. A digest of the protocol: as §3
Data set [12] concerns Mus musculus. The experiment in a line: Antiarthritic activity in human TNF transgenic mouse model assessed as reduction in synovitis at 20 to 50 mg/kg/day, po for 10 weeks. In kind it is functional, organism-based. The method in brief:
as §4

Data set [13] concerns the target Adenosine receptor A1 (Homo sapiens) (UniProt P30542). Description: Antagonist activity at adenosine A1 receptor (unknown origin) at 10 uM relative to control.
A further data set relates to Serum. Description: Drug uptake in male Lewis rat serum at 10 mg/kg, po by LC-MS/MS analysis. To be noted: in vivo. In kind it is ADME, organism-based. The method in brief: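 Male Lewis rats were dosed orally at 10 mg/kg 1 h before an i.v. LPS challenge of 0.1 mg/kg. Serum drug concentration was measured 1.5 h after LPS.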
The test system of data set [14] is Mus musculus. Description: In vivo inhibition of P38 MAPKalpha in BALB/c mouse assessed as decrease in LPS/GalN-stimulated TNFalpha level in plasma at 30 mg/kg, po administered via gavage pretreated for 1 hr followed by LPS/GalN addition measured after 1.5 hrs relative to control. In kind it is functional. The method in brief: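 Male BALB/c mice, n = 6/group, given 3, 10 or 30 mg/kg orally by gavage 1 h before i.p. D-GalN (500 mg/kg) plus LPS (1.5 μg/kg). Blood was taken by cardiac puncture and plasma TNFα measured against a vehicle-only control.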

The nature of data set [15]: Drug uptake in LPS-stimulated female Lewis rat serum at 10 mg/kg, po pretreated for 3 hrs followed by LPS addition measured after 1.5 hrs post dose. Particulars: read-out: Drug uptake. The data set is classed as ADME, organism-based. A digest of the protocol: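 Female Lewis rats, n = 8/group, dosed orally at 10 mg/kg at 1, 3 or 5 h before LPS challenge. Serum aliquots taken 1.5 h after LPS were used to measure drug concentration.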

Another data set concerns Bone marrow cell. Description: Clastogenicity in mouse bone marrow cells by microneucleus test. The data set is classed as toxicity, cell-based. The method in brief: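 In vivo micronucleus test in mouse bone marrow.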
Data set [16] can be described thus: Drug metabolism in human primary hepatocytes assessed as CBS-3846 formation at 10 to 100 uM. The data set is classed as ADME, cell-based, Hepatocyte.
Data set [17] has as its target Receptor-interacting serine/threonine-protein kinase 2 (Homo sapiens) (UniProt O43353). Description: Inhibition of RIPK2 (unknown origin) at 10 uM relative to control.
The nature of data set [18]: AUC (0 to t) in female Sprague-Dawley rat at 30 mg/kg, po by LC-MS/MS analysis. The data set is classed as ADME, organism-based. To be noted: in vivo. The method in brief: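 Rats of each sex received a single oral dose of 30 mg/kg. Plasma concentration–time profiles of parent were determined separately for females and males.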
Another data set deals with Cynomolgus monkey. Description: In vivo inhibition of P38 MAPKalpha in po dosed cynomolgus monkey assessed as decrease in TNFalpha level in LPS-stimulated whole blood pretreated for 4 weeks followed by ex vivo LPS addition measured on day 27. The data set is classed as functional, organism-based. Particulars: Macaca fascicularis.
Data set [19] concerns Rattus norvegicus. Description: In vivo inhibition of P38 MAPKalpha in Lewis rat assessed as decrease in LPS-stimulated TNFalpha level in serum at 10 mg/kg, po pretreated for 1 hrs followed by LPS addition measured after 1.5 hrs post dose. In kind it is functional, organism-based. The method in brief: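 Lewis rats, n = 8/group: females dosed orally at 10 mg/kg at −1, −3 or −5 h relative to LPS challenge, plus one male group dosed at −1 h. Male and female vehicle controls were given at −1 h. Serum TNFα was measured after LPS and compared with vehicle.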

Data set [20] in a line: Drug metabolism in cynomolgus monkey liver microsomes assessed as 4-(4-(4-fluorophenyl)-1-methyl-2-(methylsulfinyl)-1H-imidazol-5-yl)pyridin-2-amine formation at 10 to 100 uM. In kind it is ADME, Macaca fascicularis, microsome. A digest of the protocol:
as §1

Data set [21] is filed under the species Homo sapiens. The experiment in a line: Inhibition of cyclinH/MAT1 (unknown origin) at 10 uM relative to control.
Another data set concerns Salmonella typhimurium. The experiment in a line: Genotoxicity in Salmonella typhimurium in absence of S9 fraction by Ames test. In kind it is toxicity. Particulars: salmonella enterica subsp. enterica serovar typhimurium. The method in brief:
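Bacterial reverse mutation (Ames) test in S. typhimurium and E. coli strains, run with and without S9 mix.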
For orientation: In the Ames test, an excess of revertant colonies over the control signals mutagenicity.

The nature of data set [22]: Apparent permeability in human Caco2 cells at 10 uM. The data set is classed as ADME, cell-based. To be noted: Caco-2. In general terms: Passage across Caco-2 layers is used to estimate intestinal permeability.
The species named for data set [23] is Homo sapiens. Description: Inhibition of p70S6K (unknown origin) at 10 uM relative to control.

The source made the active and inactive calls. The rule behind the calls is not given here.

Broadly, the inhibition is the drop in the measured response relative to a control, in per cent. One may read the Cmax as the peak of the concentration-time curve. What is called AUC(0-t) is exposure summed from dosing to a finite time, without extrapolation to infinity. The inhibition in vivo is the percentage by which the read-out fell short of the control. The Papp is a coefficient for how fast a substance crosses the barrier.

Chain of Adenosine receptor A1 (Homo sapiens) (P30542 whole entry): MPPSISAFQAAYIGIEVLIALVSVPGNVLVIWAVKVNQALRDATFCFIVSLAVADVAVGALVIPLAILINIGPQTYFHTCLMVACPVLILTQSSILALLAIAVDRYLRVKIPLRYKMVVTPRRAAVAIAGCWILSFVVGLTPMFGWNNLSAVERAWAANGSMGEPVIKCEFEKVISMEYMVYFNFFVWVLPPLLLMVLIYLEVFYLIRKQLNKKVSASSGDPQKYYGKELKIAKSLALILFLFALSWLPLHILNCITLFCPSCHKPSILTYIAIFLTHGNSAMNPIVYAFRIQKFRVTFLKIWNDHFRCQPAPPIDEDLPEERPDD
Chain of Mitogen-activated protein kinase 1 (Homo sapiens) (P28482 whole entry): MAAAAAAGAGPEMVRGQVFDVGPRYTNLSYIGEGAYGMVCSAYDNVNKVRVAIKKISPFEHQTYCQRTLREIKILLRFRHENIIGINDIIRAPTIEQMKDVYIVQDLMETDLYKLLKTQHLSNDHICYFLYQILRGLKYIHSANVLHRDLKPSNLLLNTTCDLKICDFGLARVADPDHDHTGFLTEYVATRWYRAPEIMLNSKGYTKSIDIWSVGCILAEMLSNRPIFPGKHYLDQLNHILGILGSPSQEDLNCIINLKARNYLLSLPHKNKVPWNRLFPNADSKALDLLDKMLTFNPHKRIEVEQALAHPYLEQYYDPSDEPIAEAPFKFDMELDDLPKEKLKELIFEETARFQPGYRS
Chain of Receptor-interacting serine/threonine-protein kinase 2 (Homo sapiens) (O43353 whole entry): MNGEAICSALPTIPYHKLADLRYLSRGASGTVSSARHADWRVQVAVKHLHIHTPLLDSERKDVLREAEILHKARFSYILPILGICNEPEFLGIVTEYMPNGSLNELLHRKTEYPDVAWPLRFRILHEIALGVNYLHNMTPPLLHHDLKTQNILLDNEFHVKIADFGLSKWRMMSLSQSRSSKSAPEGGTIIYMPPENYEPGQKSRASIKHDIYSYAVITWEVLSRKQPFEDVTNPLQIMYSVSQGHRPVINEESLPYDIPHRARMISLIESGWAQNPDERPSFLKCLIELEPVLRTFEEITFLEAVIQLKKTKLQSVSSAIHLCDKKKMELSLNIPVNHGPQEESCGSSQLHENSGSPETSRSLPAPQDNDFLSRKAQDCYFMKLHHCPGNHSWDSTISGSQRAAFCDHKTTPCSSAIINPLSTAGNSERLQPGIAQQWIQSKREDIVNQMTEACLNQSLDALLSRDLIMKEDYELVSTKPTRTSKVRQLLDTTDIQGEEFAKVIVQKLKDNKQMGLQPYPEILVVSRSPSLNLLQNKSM
Chain of Mitogen-activated protein kinase 11 (Homo sapiens) (Q15759 whole entry): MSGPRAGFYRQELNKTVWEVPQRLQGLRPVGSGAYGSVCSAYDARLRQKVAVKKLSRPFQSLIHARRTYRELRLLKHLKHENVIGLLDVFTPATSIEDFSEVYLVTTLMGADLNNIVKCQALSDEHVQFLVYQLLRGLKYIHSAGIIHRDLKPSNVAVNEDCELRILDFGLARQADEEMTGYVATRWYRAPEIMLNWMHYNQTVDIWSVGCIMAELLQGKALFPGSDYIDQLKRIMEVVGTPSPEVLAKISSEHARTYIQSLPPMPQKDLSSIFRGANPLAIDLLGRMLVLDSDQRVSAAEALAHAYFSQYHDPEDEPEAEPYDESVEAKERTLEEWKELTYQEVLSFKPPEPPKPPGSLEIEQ

For the molecule `Cn1c([S+](C)[O-])nc(-c2ccc(F)cc2)c1-c1ccnc(N)c1` (stereo not drawn), the inhibition result in data set [1] and in data set [2] was “inactive” each time. Besides, the Drug metabolism result in the data set with Liver is listed as “Metabolite_Detected”. Besides, in the data set on Canis familiaris [3], the AUCt amounted to 86.5 µM·h. Moreover, in the data set with Canis familiaris [4], the Cmax was found to be 5.1 µM.

As for `CC(=O)Nc1cc(-c2c(-c3ccc(F)cc3)nc([S+](C)[O-])n2C)ccn1` (stereo not drawn), the result with Rattus norvegicus [5], in the data set with Mus musculus [6], in the data set with Rattus norvegicus [11] and with Mus musculus [12] was Active. The molecule also displayed a Cmax in data set [7] of 8.4 µM. Besides, the AUC(0-t) in data set [8] is 93.4 µM·h; in data set [18], 40.9 µM·h. The Drug excretion in data set [9] came to 6 %ID. The MTD at 336 h in data set [10] was determined as 150 mg/kg. In addition, the inhibition in data set [13] was 58%; in [17] it was 33%; with Cynomolgus monkey, “Dose-dependent effect”; in the data set filed under Homo sapiens [21] it was 54%; in the data set listed under Homo sapiens [23], 32%. In addition, the Drug uptake with Serum was found to be 689 ng/mL. The inhibition in vivo at 30 mg/kg in the data set with Mus musculus [14] came out at 95%. The concentration at 1.5 h in [15] was 526 ng/mL. The Activity entry with Bone marrow cell and with Salmonella typhimurium was “Non-Toxic” each time. For the same molecule, the Drug metabolism result in data set [16] and in data set [20] was “Metabolite_Detected” each time. For the same molecule, the inhibition result in the data set on Rattus norvegicus [19] was “Active”. The apparent permeability (Papp) at 10 µM in data set [22] stood at 18.5 ×10⁻⁶ cm/s.

For the origin of these results see ChEMBL document CHEMBL4028848, “Discovery of N-{4-[5-(4-Fluorophenyl)-3-methyl-2-methylsulfanyl-3H-imidazol-4-yl]-pyridin-2-yl}-acetamide (CBS-3595), a Dual p38α MAPK/PDE-4 Inhibitor with Activity against TNFα-Related Diseases” (J Med Chem, 2017).
